MrgX1 antag: blocks BAM8-22 activation of human MrgX1 receptor. Q96LB2. MRGX1-HEK293 calcium flux, Fluo-4, BAM8-22 antagonism; active compounds read low. AID 588676. 310,000 compounds, 1.3% hits. B-score at 10 µM;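 active means calcium-response B-score plate-corrected more than 3 library SD below zero, starting fluorescence within 5 deviations, no agonist response on first addition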;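 further: peak minus trough fluorescence over baseline after final BAM8-22 challenge near maximal dose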
Target sequence (Q96LB2 whole entry, looked up): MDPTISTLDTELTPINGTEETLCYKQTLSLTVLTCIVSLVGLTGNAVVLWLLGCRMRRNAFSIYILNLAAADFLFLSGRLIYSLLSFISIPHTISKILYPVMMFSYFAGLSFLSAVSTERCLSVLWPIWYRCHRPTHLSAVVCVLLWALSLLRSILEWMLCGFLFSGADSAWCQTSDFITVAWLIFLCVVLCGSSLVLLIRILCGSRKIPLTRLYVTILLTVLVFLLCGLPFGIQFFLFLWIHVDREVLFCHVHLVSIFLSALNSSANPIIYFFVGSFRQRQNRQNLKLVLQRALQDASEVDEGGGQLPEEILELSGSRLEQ
RGS4 pot: RGS4 potentiation or activation; B-score at 10 µM; HEK293 M3R/inducible RGS4, carbachol calcium flux Fluo4; active compounds read low; 310,000 compounds, 0.92% hits;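 active means B-score of the integrated calcium signal more than 4 SD below the library mean, with starting fluorescence not abnormally high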;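 further: negative B-score means reduced calcium response which marks RGS4 activation or potentiation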
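Material: M3R-expressing HEK293 line, RGS4 induced by doxycycline | Schedule: Overnight RGS4 induction, 30 min dye load 37 °C, 20 min compound RT | Measured by: Fluo4 fluorescence kinetic imaging of calcium | Read-out: Integrated calcium ratio converted to B score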
MrgX1 agonist: activates human MrgX1 receptor signaling. Q96LB2. MrgX1-HEK293 cells, Fluo-4 calcium fluorescence, agonist mode; active compounds read high. B-score at 10 µM. 310,000 compounds, 0.44% hits;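 active means calcium response B-score plate-corrected fluorescence ratio at least 3 library SD, with starting fluorescence B-score inside 5 SD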
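Test system: HEK293 cells stably expressing human MrgX1 receptor; Input: fifteen thousand cells per well; Dosing: compound delivered in addition one of three; Schedule: overnight seeding, then 1 h dark dye loading; Technique: Fluo-4 NW calcium fluorescence; Measure: B-scored fluorescence response ratio; Controls: positive and negative controls per plate.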
RGS4 block: human RGS4 inhibition | B-score at 10 µM | P49798 | HEK293 M3R/RGS4 inducible, Fluo-4 calcium flux; active compounds read high; triggered by carbachol at its EC20 | 310,000 compounds, 0.45% hits;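 active means B-score, a plate-corrected calcium signal, over three deviations above library mean, with baseline fluorescence within five deviations of library mean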;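 further: RGS4 expression induced by doxycycline in cells with stable M3 receptor; B-score is computed from the integrated fluorescence ratio over baseline after carbachol; higher B-score means a larger calcium signal and so more RGS4 inhibition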
Target sequence (P49798 whole entry, looked up): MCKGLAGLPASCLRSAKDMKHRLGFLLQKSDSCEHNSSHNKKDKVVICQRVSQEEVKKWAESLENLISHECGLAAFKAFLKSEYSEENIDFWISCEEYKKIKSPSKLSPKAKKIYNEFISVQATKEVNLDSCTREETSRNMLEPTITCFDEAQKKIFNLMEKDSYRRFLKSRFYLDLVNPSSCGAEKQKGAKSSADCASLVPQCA
MrgX1 PAM: human MrgX1 positive allosteric modulation, primary screen; MrgX1-HEK293, Fluo-4 calcium flux, FDSS; active compounds read high; Q96LB2; 310,000 compounds, 0.63% hits; B-score at 10 µM;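 active means plate-corrected calcium response at least 3 library SD above typical, normal starting fluorescence, not activating the receptor alone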;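 further: compound read alongside a low EC10 to EC30 dose of BAM8-22 agonist; peak minus trough fluorescence over baseline measured at the second addition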
MrgX1 antag conf: human MrgX1 receptor antagonism, re-confirmation screen; MrgX1-HEK293, BAM8-22 calcium flux, Fluo-4; active compounds read low; 2,300 compounds, 19% hits; shares compounds with MrgX1 antag; remaining BAM8-22 calcium response % of control (active compounds read low), % at 10 µM; AID 602420;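 active means remaining agonist calcium response no higher than 100% minus 3 SD of agonist-only control wells, with starting fluorescence near control levels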;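 further: agonist BAM8-22 given at a near maximal EC90 to ECmax level; peak minus minimum fluorescence divided by baseline after agonist addition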
HEK293 Ca flux: activity in parental HEK293 cells lacking MrgX1 | shares compounds with MrgX1 antag | 4,000 compounds, 2% hits | fluorescence ratio F(max-min)/F0 at 10 µM | AID 624111 | Fluo-4 calcium fluorescence, FDSS;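 active means duplicate-averaged calcium fluorescence ratio at least three times the standard deviation of buffer wells, a nonspecific response in parental cells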
HEK293 Ca counter: MrgX1 allosteric activator counter-screen hit in parental HEK293 cells; shares compounds with MrgX1 antag; parental HEK293 calcium flux, Fluo-4 fluorescence ratio; active compounds read high; fluorescence ratio F(max-min)/F0 at 10 µM; 4,000 compounds, 0.4% hits;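 active means calcium fluorescence ratio, averaged over duplicates, at least 3 SD of the buffer-well ratio, meaning a nonspecific response in receptor-free cells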;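 further: untransfected parental HEK293 lacking MrgX1 used as counterscreen for MrgX1 allosteric activators; fluorescence change taken during the second addition on a kinetic imager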
HEK293 Ca cntr2: counter-screen for MrgX1 activators: effect in parental HEK293 cells; fluorescence ratio F(max-min)/F0 at 10 µM; Fluo-4 calcium fluorescence (FDSS); active compounds read high; shares compounds with MrgX1 antag; 4,000 compounds, 8.7% hits;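 active means calcium fluorescence ratio at least three times the spread of buffer wells, meaning a non-specific response in parental cells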
Active calls of the source: *; i = inactive; x = no result shown. An excerpt weighted towards active compounds, which were near 3.5% of everything screened.

SMILES | MrgX1 antag | RGS4 pot | MrgX1 agonist | RGS4 block | MrgX1 PAM | MrgX1 antag conf | HEK293 Ca flux | HEK293 Ca counter | HEK293 Ca cntr2
Cc1cccc(NC(=O)c2ccc(C(=O)c3ccccc3)cc2)n1 | -4.9* | i | i | i | i | 77%* | i | i | i
O=C(N=C1SC2CS(=O)(=O)CC2N1Cc1ccccc1)C1CCCCC1 (stereo not drawn) | i | i | i | i | i | x | x | x | x
Cc1ccc(C2N=C(N)Nc3nc(=O)c4ccccc4n32)cc1 (stereo not drawn) | i | i | i | i | i | x | x | x | x
O=C(NCC1CCCO1)/C(=C/c1ccccc1)NC(=O)c1ccccc1 (stereo not drawn) | i | i | i | i | i | x | x | x | x
COc1ccc(CC(=O)N(C)C2CCCCC2)cc1S(=O)(=O)N1CCOCC1 | -4.6* | i | i | i | i | i | i | i | i
COc1ccc(N2CCCC2=N)c(OC)c1 | i | i | i | i | i | x | x | x | x
O=C(O)CCC(=O)NCC1OCCc2ccccc21 (stereo not drawn) | -8.6* | i | i | i | i | i | i | i | i
Nc1ncc2c(n1)-c1ccccc1CC2 | -4.8* | i | i | i | i | i | i | i | i
C=CCn1c(Cc2cccs2)nnc1SCC(=O)NC1CC1 | -8.8* | i | i | i | i | i | i | i | i
Brc1ccc(-c2nc3ncccn3c2NC2CCCCC2)o1 | -5.3* | i | i | i | i | i | i | i | i
Cc1cc(C)cc(NC(=O)C2CCN(S(=O)(=O)c3ccc4[nH]c(=O)ccc4c3)CC2)c1 | -6.4* | i | i | i | i | i | i | i | i
Cn1c(-c2ccc(CN3CCCCC3)o2)nc2ccccc21 | -5.3* | i | i | i | i | i | i | i | i
CCOCCCNC(=S)N1CCN(c2nc(-c3ccc(F)cc3)cs2)CC1 | -6.4* | i | i | i | i | 71%* | i | i | i
O=C1CSC(c2ccccc2)N1c1cccnc1 (stereo not drawn) | i | i | i | i | i | x | x | x | x
N#C/C(=C(/O)c1cccc(F)c1)c1nc2ccccc2s1 | i | i | i | i | i | x | x | x | x
CN1CCN(C(=O)NC2CCCCC2)CC1 | i | i | i | i | i | x | x | x | x
O=C(NCCc1ccccc1)C(NS(=O)(=O)c1cccc2nsnc12)c1ccccc1 (stereo not drawn) | -4.7* | i | i | i | i | i | i | i | i
CN(C)c1ccc(/C=C/c2ccc3ccccc3n2)cc1 | -6.9* | i | i | i | i | i | 0.55* | i | i
O=C(N/C(=C\c1cccc([N+](=O)[O-])c1)C(=O)N1CCOCC1)c1ccco1 | i | i | i | i | i | x | x | x | x
Cc1ccc(C(CNS(=O)(=O)c2ccc(Br)cc2)N2CCN(C)CC2)cc1 (stereo not drawn) | i | i | i | i | i | x | x | x | x
COc1cccc(-c2nnc(NC(=O)c3ccc(S(=O)(=O)N4CCOCC4)cc3)o2)c1 | i | i | i | i | i | x | x | x | x
O=C(N1CCC(n2nc(-c3ccccc3)oc2=O)CC1)C1(c2ccc(Cl)cc2)CC1 | i | i | i | i | i | x | x | x | x
Cc1nn(CCc2nn[nH]n2)c2nc(-c3ccc(C4CCCCC4)cc3)cc(C(F)(F)F)c12 | -21* | -8.5* | i | i | i | 2.0%* | i | i | 84*
COc1ccc(-c2csc(NC(=O)C3CCN(c4ncnc5sc(C)c(C)c45)CC3)n2)cc1OC | -6* | i | i | i | i | 79%* | i | i | i
C=CCS/C(N)=N\N=C\c1c(O)ccc2ccccc12 | i | i | i | i | i | x | x | x | x
SMILES | MrgX1 antag | RGS4 pot | MrgX1 agonist | RGS4 block | MrgX1 PAM | MrgX1 antag conf | HEK293 Ca flux | HEK293 Ca counter | HEK293 Ca cntr2
Cc1cccc(N=Cc2[nH]c3ccc(Br)c(Cl)c3c2O)c1 | -5.9* | x | i | x | i | i | 0.18* | i | i
CN(Cc1ccccc1)C(=O)Cn1c(=O)c2cccn2c2cccnc21 | i | i | i | i | i | x | x | x | x
COc1ccc(N2CCN(C(=O)Cc3csc(NC(=O)Nc4ccccc4OC)n3)CC2)cc1 | i | i | i | i | i | x | x | x | x
CCOc1ccccc1NC(=O)CSc1nnc(CCC(=O)Nc2ccccc2F)n1C | i | i | i | i | i | x | x | x | x
CCCOc1ccccc1C(=O)N(Cc1ccc(C)o1)C1CCS(=O)(=O)C1 (stereo not drawn) | i | i | i | i | i | x | x | x | x
COc1ccc(N(CC(=O)NCc2ccccc2)S(=O)(=O)c2c(C)nn(C)c2C)cc1 | -6.6* | i | i | i | i | i | i | i | i
Cc1ccc(NCc2ccccc2F)cc1 | -5.9* | i | i | i | i | i | i | i | i
O=C(NNS(=O)(=O)c1ccccc1F)c1sccc1-n1cccc1 | i | i | i | i | i | x | x | x | x
CC(C)CSC1=NSC2=NC(=O)/C(=C\c3cccs3)C(=N)N12 | i | i | i | i | i | x | x | x | x
CSc1cccc(CN2CCN(Cc3ccccc3)C(CCO)C2)c1 (stereo not drawn) | -5.2* | i | i | i | i | 83%* | i | i | i
Cc1oc(CC(C)C)c(CN)c1C(=O)O | -4.6* | i | i | i | i | i | i | i | i
Cc1ccc(S(=O)(=O)C2(C(=O)NC3CCCC3)CC2)cc1 | i | i | i | i | i | x | x | x | x
Cc1cc(C)n(-c2nnc(C)n2N)n1 | -5.9* | i | i | i | i | 85%* | i | i | i
O=C(CCSc1ccccc1)NC(=O)COC(=O)C1CCCCC1 | -4.6* | i | i | i | i | i | i | i | i
O=C(Nc1nnc(-c2cccs2)o1)c1ccc(S(=O)(=O)N2CCOCC2)cc1 | i | i | i | i | i | x | x | x | x
O=C1Nc2ccccc2N=C(c2ccccc2)c2ccccc21 | i | i | i | i | i | x | x | x | x
COc1ccc(CN(C(=O)c2cc3ccccc3oc2=O)C2CCS(=O)(=O)C2)cc1 (stereo not drawn) | i | i | i | i | i | x | x | x | x
